Experimental data taken from ChEMBL document CHEMBL1123464, “Analogues of platelet activating factor. 5. Multiple oxygen substitution of the alkoxy chain” (J Med Chem, 1986).
pEC50: −log10 of the molar value.

Columns and labels:
Oryctolagus cuniculus [1] = species: Oryctolagus cuniculus; assay: Compound was evaluated in rabbit-platelet rich plasma (PRP) for the molar concentration required to produce 50% of maximum aggregation; format: functional
In short: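 Rabbit platelet-rich plasma; aggregation dose-response curves over 10^-4 to 10^-9 M, two to six replicates per dose level; EC50 is the molar concentration giving 50% of the compound's own maximum aggregation; n counts independent curve determinations.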

Rattus norvegicus = assay: Compound was evaluated in spontaneous hypertensive rats (SHR) for the intravenous dose required to decrease mean arterial blood pressure (MABP) 50 mmHg; format: functional, Artery
In short: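 Spontaneously hypertensive rats, intravenous dosing; mean arterial blood pressure monitored; dose lowering MABP by 50 mmHg extrapolated from the dose-response curve.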

[2] = Ratio value is (MAPB/platelet EC50)*10e-8; format: functional
In short: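 Selectivity index: intravenous hypotensive dose (SHR, 50 mmHg MABP drop) divided by rabbit PRP aggregation EC50; compared against racemic C16-PAF standard to judge separation of hypotensive and aggregatory effects.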

Oryctolagus cuniculus [3] = species: Oryctolagus cuniculus; assay: Compound was evaluated in rabbit-platelet rich plasma (PRP) for the maximum aggregation response observed at 1.9*10e-4 molar concentration; format: functional
Oryctolagus cuniculus [4] = species: Oryctolagus cuniculus; assay: Compound was evaluated in rabbit-platelet rich plasma (PRP) for the maximum aggregation response observed 6.8*10e-6 molar concentration; format: functional

## CCCCCCCCCCOCCOCCOCC(COP(=O)([O-])OCC[N+](C)(C)C)OC(C)=O (configuration not stated)
Oryctolagus cuniculus [1]
  pEC50: 6.89
Rattus norvegicus
  Dose: 0.0129 mg/kg
[2]
  Ratio: 0.99
Oryctolagus cuniculus [3]
  Max aggregation: 61

## COCCOCCOCCCCCCCCOCC(COP(=O)([O-])OCC[N+](C)(C)C)OC(C)=O (configuration not stated)
Oryctolagus cuniculus [1]
  pEC50: 5.28
Rattus norvegicus
  Dose: 0.0805 mg/kg
[2]
  Ratio: 0.15
Oryctolagus cuniculus [3]
  Max aggregation: 67

## CCCCCCCCCCCCCCCCOCC(COP(=O)([O-])OCC[N+](C)(C)C)OC(C)=O (configuration not stated) [PLATELET ACTIVATING FACTOR]
Oryctolagus cuniculus [4]
  Max aggregation: 71
Oryctolagus cuniculus [1]
  pEC50: 7.58
Rattus norvegicus
  Dose: 0.00125 mg/kg
[2]
  Ratio: 0.47
